Data set [1] can be described thus: ratio of cathepsin B/papain. The essentials: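 Both enzymes were run in a continuous CbzPheArgMCA fluorescence assay in 50 mM phosphate, 200 mM NaCl, 5 mM EDTA and 10% acetonitrile. Recombinant rat cathepsin B was run at pH 6.0 with 0.5 mM DTT. Papain was run at pH 6.5. In each case kobs was followed until complete inactivation.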
For the next data set, the target named is papain (Carica papaya) (UniProt P00784). Description: Second order rate constant for inactivation of papain. The following applies: in vitro.
The species entered for a further data set is Rattus norvegicus. Description: Second order rate constant for inactivation of rat cathepsin B. The following applies: in vitro. In outline:
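Recombinant rat cathepsin B expressed in yeast, activated 15 min on ice in buffer containing 1 mM DTT. Continuous assay at pH 6.0: 50 mM phosphate, 200 mM NaCl, 5 mM EDTA, 10% v/v acetonitrile, 0.5 mM DTT. Substrate CbzPheArgMCA; fluorescence (ex 380, em 440 nm) followed until complete inactivation (typically 5–30 min) to obtain first-order kobs.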

SMILES strings stand for the structures.

Drawing on ChEMBL document CHEMBL1126618, “Epoxysuccinyl dipeptides as selective inhibitors of cathepsin B” (J Med Chem, 1993), this text covers Ratio and kinact/Ki for 6 compounds.

Consider `CCOC(=O)[C@H]1O[C@H]1C(=O)N[C@@H](CC(C)C)C(=O)N1CCC[C@H]1C(=O)O`, for which the Ratio in data set [1] worked out at 18. The results for the kinact/Ki at papain (Carica papaya) and in the data set listed under Rattus norvegicus were 760 M⁻¹ s⁻¹ and 13800 M⁻¹ s⁻¹, respectively.
For `CC(C)CNC(=O)[C@H]1O[C@H]1C(=O)N[C@@H](CC(C)C)C(=O)N1CCC[C@H]1C(=O)O`, in that order: 93, 558 M⁻¹ s⁻¹ and 52000 M⁻¹ s⁻¹.
For `CC(C)C[C@H](NC(=O)[C@@H]1O[C@@H]1C(=O)O)C(=O)N1CCC[C@H]1C(=O)OCc1ccccc1`, in that order: 0.05, 176000 M⁻¹ s⁻¹ and 8700 M⁻¹ s⁻¹.
On the same counts, the results for `CCOC(=O)[C@H]1O[C@H]1C(=O)N[C@@H](CC(C)C)C(=O)N1CCC[C@H]1C(=O)OCc1ccccc1` are 0.3, 110 M⁻¹ s⁻¹ and 30 M⁻¹ s⁻¹.
Take `CC(C)CNC(=O)[C@H]1O[C@H]1C(=O)N[C@@H](CC(C)C)C(=O)N1CCC[C@H]1C(=O)OCc1ccccc1`: the Ratio in data set [1] turned out to be 0.1. Moreover, the kinact/Ki was found to be 2070 M⁻¹ s⁻¹ on papain (Carica papaya) and 206 M⁻¹ s⁻¹ in the data set filed under Rattus norvegicus.
For `CC(C)C[C@H](NC(=O)[C@@H]1O[C@@H]1C(=O)O)C(=O)N1CCC[C@H]1C(=O)O`, in that order: 0.07, 30000 M⁻¹ s⁻¹ and 2200 M⁻¹ s⁻¹.
